Data as given in ChEMBL document CHEMBL6134766, “Design, synthesis, and evaluation of benzhydrylpiperazine-based novel dual COX-2/5-LOX inhibitors with anti-inflammatory and anti-cancer activity” (RSC Med Chem, 2025).
Calls of active or inactive are those of the source. The calls are words filed in the database; no cut-off is given here.

What was measured:
[1] = biological target: T1, Polyunsaturated fatty acid 5-lipoxygenase (Homo sapiens, UniProt P09917); experiment: Inhibition of 5-LOX (unknown origin) using arachidonic acid as substrate preincubated for 5 mins followed by substrate addition measured after 10 mins by spectrophotometry
T1 sequence (P09917 whole entry): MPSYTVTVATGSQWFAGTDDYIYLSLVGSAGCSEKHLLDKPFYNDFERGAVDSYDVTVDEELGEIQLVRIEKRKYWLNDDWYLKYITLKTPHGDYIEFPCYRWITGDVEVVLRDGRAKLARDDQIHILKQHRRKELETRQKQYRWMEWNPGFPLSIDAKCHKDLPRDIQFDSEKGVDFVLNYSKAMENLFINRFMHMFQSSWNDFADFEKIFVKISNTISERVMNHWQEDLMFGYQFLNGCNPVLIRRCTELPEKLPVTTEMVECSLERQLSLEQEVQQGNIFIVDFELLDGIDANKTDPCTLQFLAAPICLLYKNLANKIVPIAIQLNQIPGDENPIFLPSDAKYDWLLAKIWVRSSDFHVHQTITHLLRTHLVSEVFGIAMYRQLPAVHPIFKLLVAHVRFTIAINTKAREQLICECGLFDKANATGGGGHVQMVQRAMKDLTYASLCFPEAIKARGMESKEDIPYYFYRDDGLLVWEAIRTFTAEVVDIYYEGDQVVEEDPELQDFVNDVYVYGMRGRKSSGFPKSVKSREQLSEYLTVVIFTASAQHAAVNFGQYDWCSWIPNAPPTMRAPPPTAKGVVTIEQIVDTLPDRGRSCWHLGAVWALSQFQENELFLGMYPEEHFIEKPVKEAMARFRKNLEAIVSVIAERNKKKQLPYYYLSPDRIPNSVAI

[2] = Acute toxicity in female Wistar rat assessed as drug tolerance up to 500 mg/kg, po measured for 14 days; assay type: organism-based; conditions: in vivo, 336 h, time 14 day
Outline: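 Followed OECD 423 guideline in healthy female Wistar rats weighing 200–250 g. Animals were housed at 25 ± 2 °C and 45–60% RH on a 12 h light/dark cycle, with free access to water and food.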

[3] = system: Rattus norvegicus; experiment: Anti-inflammatory activity in carrageenan-induced paw edema Wistar rat model assessed as swelling thickness of paw at 5 mg/kg, po measured immediately by digital vernier caliper (reference value: 3.48 +/- 0.21 millimeter); assay type: functional
[4] = system: Rattus norvegicus; experiment: Anti-inflammatory activity in carrageenan-induced paw edema Wistar rat model assessed as swelling thickness of paw at 5 mg/kg, po measured after 1 hr by digital vernier caliper (reference value: 8.47 +/- 0.25 millimeter); assay type: functional
[5] = system: Rattus norvegicus; experiment: Anti-inflammatory activity in carrageenan-induced paw edema Wistar rat model assessed as swelling thickness of paw at 20 mg/kg, po measured after 1 hr by digital vernier caliper (reference value: 8.47 +/- 0.25 millimeter); assay type: functional
[6] = system: Rattus norvegicus; experiment: Anti-inflammatory activity in carrageenan-induced paw edema Wistar rat model assessed as swelling thickness of paw at 20 mg/kg, po measured after 2 hrs by digital vernier caliper (reference value: 8.65 +/- 0.53 millimeter); assay type: functional
[7] = system: Rattus norvegicus; experiment: Anti-inflammatory activity in carrageenan-induced paw edema Wistar rat model assessed as swelling thickness of paw at 5 mg/kg, po measured after 3 hrs by digital vernier caliper (reference value: 8.56 +/- 0.45 millimeter); assay type: functional
[8] = system: Rattus norvegicus; experiment: Anti-inflammatory activity in carrageenan-induced paw edema Wistar rat model assessed as swelling thickness of paw at 20 mg/kg, po measured after 3 hrs by digital vernier caliper (reference value: 8.56 +/- 0.45 millimeter); assay type: functional
[9] = system: Rattus norvegicus; experiment: Anti-inflammatory activity in carrageenan-induced paw edema Wistar rat model assessed as swelling thickness of paw at 10 mg/kg, po measured after 5 hrs by digital vernier caliper (reference value: 8.47 +/- 0.32 millimeter); assay type: functional
[10] = system: Rattus norvegicus; experiment: Anti-inflammatory activity in carrageenan-induced paw edema Wistar rat model assessed as inhibition of PGE2 level administered orally measured for 6 hrs by ELISA; assay type: functional, organism-based; conditions: dose 5-20 mg/kg, route po
Outline: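 Paw tissue taken from carrageenan-edema rats dosed orally at 5, 10 or 20 mg kg−1. Tissue rinsed in PBS pH 7.4, minced, homogenized, filtered and centrifuged at 2000 rpm for 20 min at 4 °C. Supernatant assayed by ELISA for PGE2, IL-6, TNF-α and IL-10. Data as mean ± SD.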

[11] = system: Rattus norvegicus; experiment: Anti-inflammatory activity in arachidonic acid-induced paw edema Wistar rat model assessed as swelling thickness of paw at 20 mg/kg, po measured after 1 hr by digital vernier caliper (reference value: 6.51 +/- 0.37 millimeter); assay type: functional
[12] = Toxicity in fasting Wistar rat assessed as ulcer score at 20 mg/kg, po via gavage treated for 3 days consecutively by H and E staining based analysis (reference value: 0); assay type: organism-based; conditions: in vivo, 72 h, time 3 day
Outline: (§1)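 Fasted rats, n = 6/group, gavaged once daily for 3 days in 0.3% Na CMC (vehicle control 0.3% CMC); killed under anaesthesia 6 h after day-3 dose; stomachs saline-washed, mucosa examined with hand lens; ulcer score, index and % ulceration by reported scoring; some stomachs formalin-fixed, H&E stained.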

[13] = Toxicity in fasting Wistar rat assessed as ulcer index at 5 mg/kg, po via gavage treated for 3 days consecutively by H and E staining based analysis (reference value: 0); assay type: organism-based; conditions: in vivo, 72 h, time 3 day; outline: as §1
[14] = Toxicity in fasting Wistar rat assessed as ulceration at 5 mg/kg, po via gavage treated for 3 days consecutively by H and E staining based analysis (reference value: 0 %); assay type: organism-based; conditions: in vivo, 72 h, time 3 day; outline: as §1
[15] = system: Gastric mucosa; experiment: Antioxidant activity in gastric mucosal tissue in Wistar rat assessed as decrease in nitrite level at 20 mg/kg, po; assay type: functional, organism-based
Outline: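 Fasted rats (n = 6/group) gavaged once daily for 3 days in 0.3% Na CMC and sacrificed 6 h after the final dose. Randomly chosen stomachs homogenized in cold PBS pH 7.4 and centrifuged at 1000 rpm for 10 min at 4 °C. Supernatant protein measured by Bradford assay; GSH and nitrate then measured by reported methods.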

[16] = Toxicity in Wistar rat assessed as change in serum ALT level at 20 mg/kg, po; assay type: organism-based; conditions: in vivo
Outline: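 Rats dosed orally in 0.3% Na CMC; retro-orbital blood clotted at room temperature, serum separated at 2000 rpm, 20 min, 4 °C; ALT, AST, creatinine and urea by commercial kits; n = 6 per group, mean ± SD; Tukey test after repeated-measures one-way ANOVA.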

[17] = system: Rattus norvegicus; experiment: Anti-inflammatory activity in Wistar rat assessed as reduction in ADP/collagen-induced platelet aggregation at 20 mg/kg, po; assay type: functional, organism-based
Outline: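 Platelet-rich plasma from treated rats (n = 6/group) adjusted to 4 × 10^8 platelets per ml in Tyrode's buffer. Absorbance read at 570 nm, then aggregation induced with ADP plus 5 μg ml−1 collagen. Plates incubated 5 min at 37 °C with shaking and absorbance re-read at 570 nm. Percent aggregation derived from the absorbance change.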

[18] = system: Rattus norvegicus; experiment: Cardio-protective activity in ISO-treated Wistar rat assessed as decrease in serum CK-MB level at 20 mg/kg, po; assay type: functional, organism-based
Outline: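 Rats (n = 6/group) given ISO 100 mg kg−1 s.c., then oral test compound in 0.3% CMC; vehicle controls. Retro-orbital blood, serum separated at 4000 rpm, 4 °C, 10 min; LDH and CK-MB by commercial kits; mean ± SD.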

**Q.** What does the source list for `Clc1ccc(-c2nnc(CN3CCN(C(c4ccccc4)c4ccc(Cl)cc4)CC3)o2)cc1` (stereo unspecified)?
**A.** IC50 [1]: 7.87 µM; Activity [2]: Non-toxic; Activity [3]: 3.51 mm; Activity [4]: 6.18 mm; Activity [5]: 5.12 mm; Activity [6]: 4.11 mm; Activity [7]: 4.67 mm; Activity [8]: 3.41 mm; Activity [9]: 3.29 mm; inhibition [10]: Dose-dependent-effect; Activity [11]: 1.94 mm; Activity [12]: 0.018; UI [13]: 0; Activity [14]: 0%; Activity [15]: Active; Activity [16]: Non-toxic; Activity [17]: Active; Activity [18]: Active

**Q.** With `O=[N+]([O-])c1ccc(-c2nnc(CN3CCN(C(c4ccccc4)c4ccc(Cl)cc4)CC3)o2)cc1` (stereo unspecified) as the molecule, how does the IC50 [1] read?
**A.** The IC50 was 9.16 µM.

**Q.** What about the Activity [2] of the same molecule?
**A.** The Activity was “Non-toxic”.

**Q.** What about the Activity [3] of the same molecule?
**A.** Its Activity is 3.59 mm.

**Q.** What about the Activity [4] of the same molecule?
**A.** Its Activity is 5.74 mm.

**Q.** What about the Activity [5] of the same molecule?
**A.** The Activity was 5.16 mm.

**Q.** What about the Activity [6] of the same molecule?
**A.** Its Activity is 4.78 mm.

**Q.** And the Activity [7]?
**A.** Its Activity is 4.87 mm.

**Q.** What about the Activity [8] of the same molecule?
**A.** The Activity was 4.54 mm.

**Q.** What about the Activity [9] of the same molecule?
**A.** Its Activity is 3.76 mm.

**Q.** What about the inhibition [10] of the same molecule?
**A.** The inhibition was “Dose-dependent-effect”.

**Q.** And the Activity [11]?
**A.** Its Activity is 2.24 mm.

**Q.** What about the Activity [12] of the same molecule?
**A.** Its Activity is 0.093.

**Q.** What about the UI [13] of the same molecule?
**A.** The UI was 1.041.

**Q.** What about the Activity [14] of the same molecule?
**A.** Its Activity is 0.667%.

**Q.** And the Activity [15]?
**A.** The Activity was “Active”.

**Q.** What about the Activity [16] of the same molecule?
**A.** The Activity was “Non-toxic”.

**Q.** What about the Activity [17] of the same molecule?
**A.** Its Activity is “Active”.

**Q.** And the Activity [18]?
**A.** The Activity was “Active”.
